The values that follow come from ChEMBL document CHEMBL3867488 (ACS Med Chem Lett, 2016).

pEC50: −log10 of the molar value.

For data set [1], the target named is T1, Oxysterols receptor LXR-beta (Homo sapiens) (UniProt P55055).
T1 sequence (whole entry): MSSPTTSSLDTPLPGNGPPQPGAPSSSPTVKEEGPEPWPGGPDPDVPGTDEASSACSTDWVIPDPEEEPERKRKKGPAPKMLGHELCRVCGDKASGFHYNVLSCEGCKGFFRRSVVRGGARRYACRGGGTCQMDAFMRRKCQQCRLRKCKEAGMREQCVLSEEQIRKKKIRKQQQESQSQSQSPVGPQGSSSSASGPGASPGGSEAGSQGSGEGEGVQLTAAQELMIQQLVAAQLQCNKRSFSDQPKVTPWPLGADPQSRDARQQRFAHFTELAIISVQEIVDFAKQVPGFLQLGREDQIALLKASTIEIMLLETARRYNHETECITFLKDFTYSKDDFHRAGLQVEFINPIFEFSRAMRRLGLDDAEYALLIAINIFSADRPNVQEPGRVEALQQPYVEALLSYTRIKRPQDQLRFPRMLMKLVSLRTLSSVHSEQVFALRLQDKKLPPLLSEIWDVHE
As to the kind of experiment: Agonist activity at human LXR-beta expressed in African green monkey CV1 cells measured after 18 to 20 hrs by luciferase reporter gene assay relative to pan agonist 1-(2,4-difluorobenzyl)-2-oxo-6-(4-phenoxyphenyl)-4-(trifluoromethyl)-1,2-dihydropyridine-3-carbonitrile. Format: cell-based. As to conditions: CV-1. In general terms: Reporter assays use an easily measured gene product as a stand-in for the process of interest.

Data set [2] deals with T2, Oxysterols receptor LXR-beta (Homo sapiens, UniProt P55055).
T2 sequence (P55055 whole entry): T1 sequence (whole entry)
As to the kind of experiment: Agonist activity at human LXR-beta expressed in African green monkey CV1 cells measured after 18 to 20 hrs by luciferase reporter gene assay. The class given is cell-based, CV-1.

For data set [3], the target named is T1, Oxysterols receptor LXR-beta (Homo sapiens). As to the kind of experiment: Agonist activity at LXR-beta in human whole blood assessed as ABCA1 gene induction by measuring ABCA1 mRNA level after 4 hrs by SYBR-Green dye-based Q-PCR analysis relative to pan agonist 2-(4-(5-(5-cyano-1-(2,4-difluorobenzyl)-6-oxo-4-(trifluoromethyl)-1,6-dihydropyridin-2-yl)thiophen-2-yl)-3-methylphenyl)acetic acid. Format: tissue-based.

The target in data set [4] is Albumin (Homo sapiens, UniProt P02768). As to the kind of experiment: Binding affinity to human serum albumin at 1 uM measured after 4 hrs by equilibrium dialysis method relative to control. Format: ADME. As to conditions: isolated protein, 4 h, 1 µM.
Sequence of Albumin (P02768 whole entry): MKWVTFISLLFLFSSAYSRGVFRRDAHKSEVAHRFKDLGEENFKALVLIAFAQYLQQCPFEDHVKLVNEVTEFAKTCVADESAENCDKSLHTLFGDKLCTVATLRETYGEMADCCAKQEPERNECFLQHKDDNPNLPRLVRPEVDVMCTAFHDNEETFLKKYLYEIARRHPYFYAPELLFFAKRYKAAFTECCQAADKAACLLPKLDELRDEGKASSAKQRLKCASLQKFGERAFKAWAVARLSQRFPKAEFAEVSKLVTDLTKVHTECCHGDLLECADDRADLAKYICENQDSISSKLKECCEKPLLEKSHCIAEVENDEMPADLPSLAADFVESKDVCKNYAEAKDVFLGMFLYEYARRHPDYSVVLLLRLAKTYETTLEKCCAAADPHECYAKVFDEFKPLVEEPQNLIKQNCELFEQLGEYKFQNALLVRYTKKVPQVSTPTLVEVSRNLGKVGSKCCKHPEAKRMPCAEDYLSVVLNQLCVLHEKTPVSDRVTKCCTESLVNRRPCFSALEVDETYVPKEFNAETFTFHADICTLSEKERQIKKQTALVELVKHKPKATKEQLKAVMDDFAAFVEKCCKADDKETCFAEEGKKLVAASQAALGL
The nature of data set [5]: Agonist activity at LXR-beta in cynomolgus monkey whole blood assessed as ABCA1 gene induction by measuring ABCA1 mRNA level after 4 hrs by SYBR-Green dye-based Q-PCR analysis. The class given is tissue-based. As to conditions: Macaca fascicularis.
Data set [6] is filed under the species Macaca fascicularis. Nature of the data set: Agonist activity at LXR-beta in cynomolgus monkey whole blood assessed as ABCA1 gene induction by measuring ABCA1 mRNA level after 4 hrs by SYBR-Green dye-based Q-PCR analysis relative to control. The class given is tissue-based.
A short description of data set [7]: Plasma concentration in cynomolgus monkey at 1 mg/kg, po qd administered via gavage for 14 days measured after 5 hrs of last-dose by LC/MS/MS analysis. The class given is ADME, organism-based, Macaca fascicularis. In a few lines:
(§1)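 Cynomolgus monkeys dosed daily for 14 days. On day 14, plasma drug concentration was taken 5 h post-dose. Plasma triglycerides were expressed as % elevation over baseline, with significance tested by ANOVA (p < 0.05).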

Data set [8] can be described thus: Effect on plasma triglyceride level in cynomolgus monkey at 1 mg/kg, po qd administered via gavage for 14 days measured after 24 hrs of last-dose relative to base line. Format: ADME, organism-based, Macaca fascicularis. The settings on record: in vivo. The method in brief:
as §1

The nature of data set [9]: Plasma concentration in cynomolgus monkey at 0.3 mg/kg, po qd administered via gavage for 14 days measured after 5 hrs of last-dose by LC/MS/MS analysis. The class given is ADME, organism-based, Macaca fascicularis. The method in brief: as §1
Data set [10] has as its system Cynomolgus monkey. As to the kind of experiment: In vivo agonist activity at LXR-beta in cynomolgus monkey assessed as ABCG1 gene induction by measuring total RNA level at 0.1 mg/ kg, po qd administered via gavage for 14 days measured 5 to 6 hrs post-dose. Format: functional, Macaca fascicularis. The method in brief: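 Cynomolgus monkeys dosed daily for 14 days. ABCG1 mRNA induction measured in blood cells on day 14 and expressed as fold change. Plasma drug concentration taken about 5 h post-dose. Plasma triglycerides also measured against baseline, with significance by ANOVA.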

A short description of data set [11]: Effect on plasma triglyceride level in cynomolgus monkey at 0.3 mg/kg, po qd administered via gavage for 14 days measured after 24 hrs of last-dose relative to base line. Format: ADME, organism-based, Macaca fascicularis. As to conditions: in vivo. The method in brief: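 Cynomolgus monkeys dosed for 14 days, with groups at 0.1, 0.3 and 1 mg/kg. Plasma triglycerides expressed as percent change over baseline, with significance by ANOVA. Plasma drug exposure sampled 5 h post-dose. ABCG1 induction in blood cells monitored in the same animals.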

By pEC50 is commonly meant the EC50 on a negative log10 scale, so that one unit is a factor of ten. On to `CC(C)(O)c1cn(-c2ccc(-c3cc(F)c(CO)c(S(C)(=O)=O)c3)cc2F)c(C(C)(C)c2c(Cl)cccc2Cl)n1` [BMS-852927], for which the Efficacy in [1] was found to be 88%; in data set [3] it was 26%; in data set [6] it was 32%. The pEC50 in data set [2] is 7.62; in data set [5], 8.30. In addition, the PB in data set [4] worked out at 96.6%. Moreover, the concentration at 5 h in data set [7] was determined as 57 nM; in data set [9], 22 nM. Further, the Activity in data set [8] was 10%; in data set [11], 8%. Also, in data set [10], the “fold change (FC)” value is reported as 4.7.
